Reference: PMC8592115 (ACS Medicinal Chemistry Letters, 2021)
“Also recorded” adds a separate entry of the source.

Tests used:
CXCL12 [1] = biological target: T1, CXCL12 (Homo sapiens, UniProt P48061); assay: 2D NMR chemical shift perturbation titration of 15N-CXCL12; type: binding; conditions: for precipitation/aggregation of CXCL12 on addition of compound: NMR titration samples
[2] = Qualitative solubility of compounds in NMR titration samples; type: physicochemical; conditions: samples prepared for NMR titration
Summary of the method: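 Test compound titrated into CXCL12 at increasing concentrations up to 1600 μM, with HSQC spectra recorded at each step. Solubility was scored against a cut-off of ≥1600 μM in these titration samples. Soluble compounds counted as binders if they also shifted at least two of residues I28, V39 and A40 by ≥0.5 ppm.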

CXCL12 [3] = biological target: T1, CXCL12; assay: Calculation of ligand efficiency; conditions: Table 6; LLE = pKd – cLogP

solubility, qualitative [2]	Compound	precipitation/aggregation of CXCL12 on addition of compound (CXCL12 [1])	other results
	O=C(O)c1ccc(Nc2nc(Nc3ccc(C(=O)O)cc3)nc(-c3ccccc3)n2)cc1 [Compound 9m]	caused aggregation and precipitation of the protein	
insoluble; also recorded: low solubility	O=C(O)CSc1nc(SCC(=O)O)nc(-c2ccc(-c3ccccc3)cc2)n1 [Compound 13e]		
qualitatively greater solubility	O=C(O)CSc1nc(SCC(=O)O)nc(-c2ccc(N3CCOCC3)cc2)n1 [Compound 13i]		
	O=C(O)CSc1nc(SCC(=O)O)nc(-c2cnc3ccccc3c2)n1 [Compound 13l]	precipitated the protein from solution; also recorded: caused CXCL12 to precipitate	
	O=C(O)CSc1nc(SCC(=O)O)nc(-c2ccc(Oc3ccccc3)cc2)n1 [Compound 13m]	precipitated the protein from solution; also recorded: caused CXCL12 to precipitate	
	O=C(O)CSc1nc(SCC(=O)O)nc(-c2ccoc2)n1 [Compound 13n]	precipitated the protein from solution; also recorded: caused CXCL12 to precipitate	
	O=C(O)CSc1nc(SCC(=O)O)nc(C2C3CC4CC(C3)CC2C4)n1 (centres unmarked) [Compound 17, 2,2'-((6-((1r,3r)-Adamantan-2-yl)-1,3,5-triazine-2,4-diyl)bis(sulfanediyl))diacetic acid]		Kd (CXCL12 [1]): > 1600 µM
	O=C(O)CSc1nc(SCC(=O)O)nc(C2=CCCCC2)n1 [Compound 20, 2,2'-((6-(Cyclohex-1-en-1-yl)-1,3,5-triazine-2,4-diyl)bis(sulfanediyl))diacetic acid]	caused the protein to precipitate; also recorded: b 20 caused CXCL12 to precipitate	
notably more soluble than its analogues	O=C(O)CSc1nc(SCC(=O)O)nc(N2CCOCC2)n1 [Compound 24j]		LLE (lipophilic ligand efficiency) (CXCL12 [3]): 2.07

Compound	solubility, qualitative [2]	precipitation/aggregation of CXCL12 on addition of compound (CXCL12 [1])	other results
O=C(O)CSc1nc(SCC(=O)O)nc(Sc2ccccc2)n1 [Compound 24a, 2,2'-((6-(Phenylthio)-1,3,5-triazine-2,4-diyl)bis(sulfanediyl))diacetic acid]	not as soluble as some of our other analogues		
